For six molecules, Activity, Drug uptake and IC50 results are on record in ChEMBL document CHEMBL3286111, “Tryptophan hydroxylase 1 (Tph-1)-targeted bone anabolic agents for osteoporosis” (J Med Chem, 2014).

In general, IC50 refers to the concentration that inhibits the measured activity by half.

Series [1] deals with Rattus norvegicus. Kind of series: Effect on endometrial luminal epithelium with undeveloped endometrial gland in ovariectomized rat at 10 to 20 mg/kg/day, po for 30 days by hematoxylin-eosin staining-based light microscopic analysis. It is filed as ADME, organism-based. Details: route oral. Conditions: in vivo, 720 h. An outline of the steps:
(§1)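 OVX rats dosed orally with 9a (1, 10, 20 mg/kg/day) for 30 days from 3 days post-surgery. Uteri and livers were collected at the end, then sectioned, stained and examined by light microscopy for endometrial luminal epithelium, glands and liver morphology/pathology.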

Series [2] relates to Rattus norvegicus. Briefly: Antiosteoporotic activity in ovariectomized rat assessed as increase in trabecular number at 1 mg/kg/day, po for 30 days by microcomputed tomographic analysis. The format is functional, organism-based. As to conditions: Trabecula. An outline of the steps:
(§2)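 Ovariectomized 12-week-old female rats dosed orally once daily with 9a (1, 10, 20 mg/kg/day, 5% ethanol vehicle) for 30 days, beginning 3 days after surgery, n = 8 per group. Lumbar vertebrae were collected after CO2 euthanasia and scanned by micro-CT for BV/TV, Tb.Th, Tb.N, Tb.Sp and BMD.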

The subject of series [3] is Rattus norvegicus. Briefly: Effect on brain serotonin level in ovariectomized rat at 1 to 20 mg/kg/day, po for 30 days by RP-HPLC analysis. The format is functional, organism-based. An outline of the steps: (§3)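 Female rats, 12 weeks old (220 g), bilateral ovariectomy under ip pentobarbital; from 3 days after surgery, 9a given orally once daily at 1, 10 or 20 mg/kg in 5% ethanol/95% water for 30 days, n = 8. Serum (HClO4-deproteinized) or brain homogenate (HClO4 plus NaH2PO4/acetonitrile) run on RP-C18 HPLC with fluorescence detection (ex 290/em 330 nm).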

Series [4] deals with Rattus norvegicus. Briefly: Antiosteoporotic activity in ovariectomized po dosed rat assessed as decrease in serum serotonin level administered for 30 days by HPLC analysis. It is filed as functional, organism-based. An outline of the steps:
as §3

Series [5] deals with Rattus norvegicus. Kind of series: Effect on liver pathology in ovariectomized rat at 10 to 20 mg/kg/day, po for 30 days by hematoxylin-eosin staining-based light microscopic analysis. The format is ADME, organism-based. Details: route oral. As to conditions: in vivo, 720 h. The method in brief:
as §1

Series [6] relates to Rattus norvegicus. Kind of series: Antiosteoporotic activity in ovariectomized rat assessed as decrease in serum CTX-1 level at 10 to 20 mg/kg/day, po for 30 days by ELISA. The format is functional, organism-based. The method in brief:
(§4)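 OVX female rats (12 weeks old), oral 9a at 1, 10 or 20 mg/kg per day in 5% ethanol vehicle, starting 3 days post-surgery, for 30 days, n = 8. Serum was taken at the end, centrifuged and stored at −20 °C. P1NP or CTX-1 was measured by ELISA kit and reported as means ± SD.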
On the technique in general: In an ELISA, binding on a coated surface is turned into a signal by an enzyme label.

The test system of a further series is Brain. Kind of series: Drug uptake in ovariectomized rat brain at 10 to 20 mg/kg, po qd for 7 days by LC-MS analysis. It is filed as ADME, organism-based. Details: dose 10-20 mg/kg, route oral. Conditions: in vivo, 168 h. The method in brief:
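OVX rats given oral 9a at 10 or 20 mg/kg once daily for 7 days, starting 3 days after surgery, n = 5. Brain homogenate (about 2.0 g) extracted with 5% HClO4 and ethyl acetate, centrifuged; the organic layer was dried and analysed by LC-MS/MS (limit of detection 12.4 pg).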

The nature of series [7]: Cytotoxicity against rat RBL2H3 cells by MTT assay. The format is cell-based. Details: concentration or dose not given beside the values. As to conditions: rbl-2h3. An outline of the steps:
(§5)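 RBL2H3 cells (α-MEM) or PC12 cells (D-MEM), both with 10% FBS, treated at a single dose in 0.1% DMSO; 0.1% DMSO control; 37 °C, 5% CO2. MTT (5 mg/mL) added 4 h before the end, then SDS/DMF lysis buffer (pH 7.2) for 6 h; absorbance read at 570 nm. Cytotoxicity % calculated from background-corrected OD versus control.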
(Tetrazolium dyes change colour on reduction, which living cells bring about.)

For series [8], the system named is Rattus norvegicus. Kind of series: Antiosteoporotic activity in ovariectomized rat assessed as decrease in trabecular separation at 10 to 20 mg/kg/day, po for 30 days by microcomputed tomographic analysis relative to control. It is filed as functional, Trabecula. Details: scale not given: the % may be the effect or the level left. An outline of the steps: (§6)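 Female rats, 12 weeks old, underwent bilateral ovariectomy; sham, OVX-vehicle and ip PTH 20 μg/kg/day groups were included; n = 8. Oral dosing at 1, 10 and 20 mg/kg/day in 5% ethanol/95% water began 3 days post-surgery, once daily for 30 days. Lumbar vertebrae were scanned by μCT for BV/TV, Tb.Th, Tb.N, Tb.Sp and BMD.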

In series [9] the test system is Rattus norvegicus. Briefly: Antiosteoporotic activity in ovariectomized rat assessed as increase in trabecular thickness at 1 mg/kg/day, po for 30 days by microcomputed tomographic analysis. It is filed as functional, organism-based. As to conditions: Trabecula. The method in brief: as §2
Series [10] relates to Rattus norvegicus. Kind of series: Antiosteoporotic activity in ovariectomized rat assessed as decrease in trabecular separation at 1 mg/kg/day, po for 30 days by microcomputed tomographic analysis. It is filed as functional, organism-based. Conditions: Trabecula. An outline of the steps: as §2
The subject of series [11] is Rattus norvegicus. Briefly: Antiosteoporotic activity in ovariectomized rat assessed as decrease in gut serotonin level at 10 mg/kg, po qd for 7 days by HPLC analysis relative to control. The format is functional. Details: scale not given: the % may be the effect or the level left. The method in brief: (§7)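 Female rats, 12 weeks old (220 g), underwent bilateral ovariectomy under ip pentobarbital; sham controls included; n = 5 per group. Oral dosing in vehicle of 5% ethanol/95% water began 3 days post-surgery, once daily for 7 days. Small intestine (jejunum, ileum) was homogenised in 5% HClO4 and mobile phase. Serotonin was read by C18 HPLC with fluorescence detection (ex 290/em 330 nm).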

Series [12] deals with Rattus norvegicus. Kind of series: Antiosteoporotic activity in ovariectomized rat assessed as decrease in gut serotonin level at 20 mg/kg, po qd for 7 days by HPLC analysis relative to control. It is filed as functional. Details: scale not given: the % may be the effect or the level left. An outline of the steps:
as §7

For series [13], the system named is Rattus norvegicus. Briefly: Antiosteoporotic activity in ovariectomized rat assessed as increase in trabecular number at 10 to 20 mg/kg/day, po for 30 days by microcomputed tomographic analysis relative to control. It is filed as functional, Trabecula. An outline of the steps: as §6
The subject of series [14] is Rattus norvegicus. Briefly: Antiosteoporotic activity in ovariectomized po dosed rat assessed as increase in serum P1NP level administered for 30 days by ELISA. It is filed as functional, organism-based. The method in brief:
as §4

The test system of series [15] is Rattus norvegicus. Kind of series: Antiosteoporotic activity in ovariectomized rat assessed as increase in trabecular bone volume fraction at 1 mg/kg/day, po for 30 days by microcomputed tomographic analysis. It is filed as functional, organism-based. As to conditions: Trabecula. An outline of the steps: as §2
The test system of series [16] is Rattus norvegicus. Briefly: Antiosteoporotic activity in ovariectomized rat assessed as increase in trabecular thickness at 10 to 20 mg/kg/day, po for 30 days by microcomputed tomographic analysis relative to control. The format is functional, Trabecula. The method in brief: as §6
Series [17] relates to Rattus norvegicus. Kind of series: Antiosteoporotic activity in ovariectomized rat assessed as increase in bone mineral density at 10 to 20 mg/kg/day, po for 30 days by microcomputed tomographic analysis relative to control. The format is functional. The method in brief:
as §6

The nature of series [18]: Cytotoxicity against rat PC12 cells by MTT assay. The format is cell-based. As to conditions: pc-12. An outline of the steps:
as §5

Series [19] concerns Rattus norvegicus. Briefly: Antiosteoporotic activity in ovariectomized rat assessed as increase in trabecular bone volume fraction at 10 to 20 mg/kg/day, po for 30 days by microcomputed tomographic analysis relative to control. The format is functional, Trabecula. The method in brief:
as §6

Series [20] relates to Rattus norvegicus. Briefly: Effect on liver morphology in ovariectomized rat at 10 to 20 mg/kg/day, po for 30 days by hematoxylin-eosin staining-based light microscopic analysis. The format is ADME, organism-based. Details: route oral. Conditions: in vivo, 720 h. The method in brief:
as §1

The subject of series [21] is Rattus norvegicus. Briefly: Antiosteoporotic activity in ovariectomized rat assessed as increase in bone mineral density at 1 mg/kg/day, po for 30 days by microcomputed tomographic analysis. The format is functional, organism-based. The method in brief: as §2
In series [22] the target is T1, Tryptophan 5-hydroxylase 1 (Rattus norvegicus, UniProt P09810).
T1 sequence (P09810 whole entry): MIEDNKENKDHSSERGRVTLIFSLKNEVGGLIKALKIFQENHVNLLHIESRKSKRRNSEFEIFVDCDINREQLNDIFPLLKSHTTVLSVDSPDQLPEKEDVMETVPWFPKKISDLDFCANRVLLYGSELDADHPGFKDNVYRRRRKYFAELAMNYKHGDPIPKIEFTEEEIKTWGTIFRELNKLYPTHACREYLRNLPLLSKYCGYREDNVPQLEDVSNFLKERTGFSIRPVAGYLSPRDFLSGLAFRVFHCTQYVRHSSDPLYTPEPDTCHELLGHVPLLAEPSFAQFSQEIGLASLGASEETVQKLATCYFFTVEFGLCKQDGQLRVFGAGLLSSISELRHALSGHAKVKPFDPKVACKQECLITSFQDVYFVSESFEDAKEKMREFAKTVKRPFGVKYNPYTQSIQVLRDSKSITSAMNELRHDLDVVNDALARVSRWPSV

The source made the active and inactive calls. No cut-off for these calls is given here.

`CCOC(=O)CNC(=O)[C@]12CC[C@@H](C)[C@H](C)[C@H]1C1=CC[C@@H]3[C@@]4(C)Cc5nc6ccccc6nc5C(C)(C)[C@@H]4CC[C@@]3(C)[C@]1(C)CC2`: the Activity entry with Rattus norvegicus [1] was “Non-toxic”; in the series with Rattus norvegicus [4] it was “Dose-dependent effect”; in the series with Rattus norvegicus [5], “Non-toxic”; in series [7] it was 1%; in the series with Rattus norvegicus [8], -24.9%; with Rattus norvegicus [11], 34%. Further, the Activity in the series with Rattus norvegicus [12] is 36%; in the series on Rattus norvegicus [13], 43.3%; with Rattus norvegicus [14], “Dose-dependent effect”; with Rattus norvegicus [16] it was 24%; in the series on Rattus norvegicus [17] it was 22.6%; in series [18], “Non-toxic”. Also, the results for the Activity in the series with Rattus norvegicus [19] and with Rattus norvegicus [20] were 28% and “Non-toxic”, respectively. Besides, the result in the series with Rattus norvegicus [2], with Rattus norvegicus [3], in the series on Rattus norvegicus [6], in the series with Rattus norvegicus [9], in the series with Rattus norvegicus [10] and in the series on Rattus norvegicus [15] was inactive. For the same molecule, the outcome with Rattus norvegicus [21] was inactive. In addition, the Drug uptake entry with Brain is recorded as “Not Active”.
Take `Nc1nc(OC(c2ccc(-c3cccc(F)c3)cc2)C(F)(F)F)cc(-c2ccc(C[C@H](N)C(=O)O)cc2)n1` (some centres not stated): the IC50 in series [22] came out at 400 nM.
For `COC(=O)C(CC(C)C)NC(=O)[C@]12CC[C@@H](C)[C@H](C)[C@H]1C1=CC[C@@H]3[C@@]4(C)Cc5cn[nH]c5C(C)(C)[C@@H]4CC[C@@]3(C)[C@]1(C)CC2` (some centres not stated), the Activity in [7] came out at 0.9%.
Consider `C[C@H]1[C@H](C)CC[C@]2(C(=O)NCCCN3CCOCC3)CC[C@]3(C)C(=CC[C@@H]4[C@@]5(C)Cc6nc7ccccc7nc6C(C)(C)[C@@H]5CC[C@]43C)[C@H]12`, for which, in series [7], the Activity is on record as 31.3%.
Still for that read-out and setting: in the case of `CSCC[C@@H](NC(=O)[C@]12CC[C@@H](C)[C@H](C)[C@H]1C1=CC[C@@H]3[C@@]4(C)Cc5nc6ccccc6nc5C(C)(C)[C@@H]4CC[C@@]3(C)[C@]1(C)CC2)C(=O)O` it was 6.2%.
On the same count and under the same terms, the value for `COC(=O)C(CC(C)C)NC(=O)[C@]12CC[C@@H](C)[C@H](C)[C@H]1C1=CC[C@@H]3[C@@]4(C)CCC(=O)C(C)(C)[C@@H]4CC[C@@]3(C)[C@]1(C)CC2` (some centres not stated) was 2.6%.
